Laboratory results reported in article PMC10613910 (Heliyon, 2023).

What was measured:
[1] = Pharmacokinetics of oral talazoparib in wild-type and ABCB1/ABCG2; type: in vivo, mouse; conditions: talazoparib 0.5 mg/kg p.o.; for Cmax: female, FVB, mouse, plasma, po, 0.5 mg/kg, mean (±SEM)
How it was run: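 Adult female FVB wild-type or Abcb1a/Abcb1b/Abcg2-deficient mice (12–20 weeks, 4–5 per group) given test compound 0.5 mg/kg by oral gavage; dosing solution 0.1 mg/mL in 10% dimethylacetamide/5% Solutol HS/85% PBS. Blood at 5, 15, 30 min and 1, 2, 4 h, submandibular then retro-orbital (isoflurane), terminal cardiac. Plasma methanol-precipitated, UHPLC-MS/MS with isotope-labelled IS; Cmax visual, AUC(0–4 h) log-linear trapezoidal.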

[2] = Influence of novobiocin pretreatment on talazoparib pharmacokinetics in mice; type: in vivo; conditions: female, FVB, mouse, plasma, po, 0.5 mg/kg, mean (±SEM), N=5; for AUC: 0-4 h
How it was run: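 Female mice aged 12–20 weeks (wild-type FVB or ABCB1A/ABCB1B/ABCG2-null), fasted 2 h. Pretreatment (50 mg/kg in 5% dextrose) or vehicle given by oral gavage 30 min before test compound (0.1 mg/mL in 10% dimethylacetamide/5% Solutol HS/85% PBS). Blood sampled 5 min–4 h. Plasma assayed by UHPLC-MS/MS with isotope-labelled internal standard. Cmax read from the curve; AUC0–4h by log-linear trapezoidal rule.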

[3] = Stability of talazoparib in mouse plasma QC samples; type: physicochemical; conditions: for Bench-top stability, mean deviation: ambient temperature (25 °C) for 6 h; for Bench-top stability, mean deviation / Auto-sampler stability, mean deviation / Re-injection stability, mean deviation: N=3; for Auto-sampler stability, mean deviation: auto-sampler at 4 °C for 24 h; for Re-injection stability, mean deviation: reanalyzed after 24 h in auto-sampler at 4 °C
How it was run: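 Spiked mouse plasma QC at low (1.5 ng/mL) and high (80 ng/mL) levels. Conditions: bench-top at ambient temperature 6 h; extracts held in autosampler at 4 °C 24 h; processed samples re-injected after 24 h at 4 °C; three cycles of −80 °C storage for 12 h with room-temperature thaw. Quantified by UHPLC-MS/MS with isotope-labelled IS; acceptable within 85–115% of nominal.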

[4] = clinical studies, oral; cited from earlier work
ABCG2 = conditions: mice with a deficiency of only ABCG2; cited from earlier work
[5] = system: MDCKII cells overexpressing ABCG2; conditions: cited from earlier work
[6] = ABCB1/ABCG2(−/−) mice, novobiocin 50 mg/kg p.o. 30 min before talazoparib 0.5 mg/kg p.o.
[7] = wild-type mice, novobiocin 50 mg/kg p.o. 30 min before talazoparib 0.5 mg/kg p.o.

## Cn1ncnc1[C@H]1c2n[nH]c(=O)c3cc(F)cc(c23)N[C@@H]1c1ccc(F)cc1 [Talazoparib]
[1]; ABCB1/ABCG2(−/−) vs wild-type mice
  increase in AUC with deficiency of ABCB1 and ABCG2: ~1.3 fold
[1]; ABCB1/ABCG2(−/−) mice, N=4
  Cmax: 350 ng/mL
[1]; wild-type FVB mice, N=5
  Cmax: 360 ng/mL
[2]; [6]
  AUC: 890 ng·h/mL
  Cmax: 449 ng/mL
[2]; [7]
  AUC: 615 ng·h/mL
  Cmax: 414 ng/mL
[2]; ABCB1/ABCG2(−/−) mice, co-treatment none (vehicle), talazoparib 0.5 mg/kg p.o.
  Cmax: 352 ng/mL
[2]; wild-type mice, co-treatment none (vehicle), talazoparib 0.5 mg/kg p.o.
  Cmax: 472 ng/mL
[3]; bench-top, room temperature, mouse plasma
  time stable in mouse plasma samples at room temperature: at least 6 h
[3]; extracted samples at 4 °C in auto-sampler
  auto-sampler and reinjection stability time: at least 24 h
[3]; mouse plasma samples, three freeze-thaw cycles
  stability after repeated freeze and thaw cycles: remained stable
[3]; nominal 1.5 ng/mL, mouse plasma
  Bench-top stability, mean deviation: 2.15%
[3]; nominal 1.5 ng/mL
  Auto-sampler stability, mean deviation: −4.34%
  Re-injection stability, mean deviation: 0.64%
[3]; nominal 80 ng/mL, mouse plasma
  Bench-top stability, mean deviation: −8.09%
[3]; nominal 80 ng/mL
  Auto-sampler stability, mean deviation: −5.14%
  Re-injection stability, mean deviation: 0.62%
[4]
  terminal half-life: ~50 h
ABCG2
  levels of talazoparib in plasma: unaltered
[5]
  levels of talazoparib in cells: unaltered
